From PubChem
ERAP1 inh: human ERAP1 aminopeptidase inhibitors, primary screen, biochemical, single point, plate reader. Endoplasmic reticulum aminopeptidase 1 (Homo sapiens), Q9NZ08. recombinant ERAP1, Leu-AMC fluorescence, 60 min. inhibition, % at 10.7 µM. 340,000 tested, 0.15% active. AID 652197, 2013;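 active = mean replicate inhibition of at least 30%, or all replicates individually reaching that 30% level; inactive = mean below 30% and not every replicate reaching it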;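 also: 0% = neutral control wells and 100% = L-leucinethiol positive control wells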
ERp5 inh: inhibitors of ERp5-driven insulin aggregation, primary screen, biochemical, turbidity, absorbance 650 nm, single point; AID 651711, 2012; 90 min; 350,000 tested, 0.05% active; Protein disulfide-isomerase A6 (Homo sapiens), Q15084; inhibition, % at 9.99 µM;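 active = mean replicate inhibition above about 25%, with every replicate also reaching it, limit read from the data, passing the limit was not always enough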
S100A4 inh HTS: inhibitors of S100A4-myosin IIA peptide binding, primary screen, biochemical, fluorescence polarization, TAMRA-MyoIIA peptide. AID 652163, 2013. 360,000 tested, 0.14% active. Protein S100-A4 (Homo sapiens), P26447. inhibition, % at 10.7 µM;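 active = mean inhibition of at least 70% across replicates, with every replicate also reaching that level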
Target sequence (P26447 whole entry, looked up): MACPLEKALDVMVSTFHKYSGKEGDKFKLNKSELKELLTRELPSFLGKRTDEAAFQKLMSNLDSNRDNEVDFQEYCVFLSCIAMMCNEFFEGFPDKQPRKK
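Material: S100A4 monomer protein | Medium: HEPES pH 7.2 with CaCl2, KCl, NaCl, DTT, Triton | Reagent: Labelled myosin peptide probe, 5 nM | Doses: One dose per compound | Times: 5 min incubation before reading | Benchmarks: Neutral control DMSO, positive control TFP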
PDI turbidity: inhibitors of human PDI, primary screen, biochemical, turbidity, single point, plate reader | PDI insulin aggregation turbidity, A650, 90 min | AID 588391, 2011 | 350,000 tested, 0.052% active | inhibition, % at 10 µM;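 active = mean inhibition across replicates of 30% or more, whatever share of single replicates reach that level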
FGF22 binding: binders of human FGF22 protein, primary screen, FGF22 synaptogenesis inhibitor project, biophysical, thermal shift, single point | Fibroblast growth factor 22 (Homo sapiens), Q9HCT0 | recombinant FGF22 thermal shift, SYPRO orange fluorescence; percent of sucrose octasulfate shift, DMSO zero | activity (Tm shift, normalised), % at 9.99 µM | 340,000 tested, 1.5% active | AID 651658, 2012;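 active = mean Tm shift, scaled 0 neutral to 100 positive control, at about 1.3% or above, every replicate too, limit read from the data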
Target sequence (Q9HCT0 whole entry, looked up): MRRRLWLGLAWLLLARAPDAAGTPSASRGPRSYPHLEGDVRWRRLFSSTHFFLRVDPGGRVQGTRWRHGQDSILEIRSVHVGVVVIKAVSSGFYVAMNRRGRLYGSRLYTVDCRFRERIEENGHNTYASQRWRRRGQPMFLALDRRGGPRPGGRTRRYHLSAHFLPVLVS
Active calls of the source: *; . = no result shown; + = active, no number. The sample as a whole holds a higher share of hits than the screen did.

SMILES	ERAP1 inh	ERp5 inh	S100A4 inh HTS	PDI turbidity	FGF22 binding
CN1/C(=C\C=C2/C(=O)Oc3ccccc3C2=O)C(C)(C)c2ccccc21	-2	-9	178*	.	0
Cc1cc(C)c2c(=O)n3c(nc2c1)C(Cc1ccccc1)NC(=O)c1cccnc1-3 (configuration not stated)	4	-5	-10	-1	0
COc1cc(-c2noc(C)c2/C=C/c2ccc(C(=O)O)cc2)cc(OC)c1OC	42*	3	-1	1	0
Cc1nnc(SCC(=O)c2cc(C)n(C3CC3)c2C)s1	.	.	.	4	.
CC(NC(=O)NC(=O)c1cccc([N+](=O)[O-])c1)C1CC1 (configuration not stated)	-6	-12	-1	1	0
CCn1c(C)[n+](Cc2ccccc2)c2ccc(C(=O)OC)cc21	12	-1	-2	-6	43*
CCOC(=O)c1cc2c(=O)n3ccccc3nc2n(Cc2ccco2)c1=NC(=O)c1ccc(OC)cc1	11	-9	12	-3	0
NS(=O)(=O)c1ccc(NCC2COc3ccccc3O2)c([N+](=O)[O-])c1 (configuration not stated)	1	6	0	4	43*
CC(=O)[C@@]1(O)Cc2c(O)c3c(c(O)c2[C@H](O[C@H]2C[C@H](N)[C@H](O)[C@H](C)O2)C1)C(=O)c1ccccc1C3=O	.	-3	+	8	0
CC(OC(=O)Cc1n[nH]c(=O)c2ccccc12)C(=O)Nc1ccc(F)cc1 (configuration not stated)	4	4	2	3	0
C/C(=N\NC(=O)c1ccc(CSc2nncn2C)cc1)c1ccc(Cl)cc1	-1	2	1	8	0
COc1ccc(-c2nc3cc(C)c(Br)c(C)n3c2Cc2ccccc2)cc1OC	3	1	-1	.	0
COc1ccc(F)cc1C(=O)C1CCCN(C(=O)Cc2c(C)noc2C)C1 (configuration not stated)	13	-1	6	-1	0
CCc1ccccc1NCc1cc(=O)oc2cc(C)ccc12	8	-2	2	0	0
C=CCN1C(=O)/C(=C2/Sc3ccc(OC)cc3N2C)SC1=Nc1ccccc1	-2	-4	4	-5	43*
CCn1c(O)c(/C=C2\C=Nc3ccccc32)sc1=Nc1ccccc1	0	-4	14	-3	0
CCOC(=O)/C(C#N)=C1/C=Nc2ccccc2N1	.	.	.	1	.
COc1ccc(OC)c(NS(=O)(=O)c2ccc(NC(C)=O)cc2)c1	.	.	.	5	.
O=C1CC2c3ccccc3C1C1C(=O)N(CCc3ccccc3)C(=O)C21 (configuration not stated)	-1	-1	2	2	43*
O=C(CNC(=O)c1ccccc1)N/N=C/c1cc(Br)ccc1O	2	3	-3	-1	0
CC1(C(=O)Nc2ccc3c(c2)OCO3)Cc2c(-c3ccc4c(c3)OCO4)ccnc2O1 (configuration not stated)	-2	4	0	2	0
COc1cc(-c2noc(C)c2/C=C/c2cccc([N+](=O)[O-])c2)cc(OC)c1OC	3	0	-3	3	0
COc1ccc2[nH]c(=O)c(CN(CC3CCCO3)C(=S)Nc3ccc(C)cc3)cc2c1 (configuration not stated)	-1	6	3	-3	43*
CS(=O)(=O)c1ccc(C(=O)OCC(=O)N2CCN(CCC3CCCCC3)CC2)cc1[N+](=O)[O-]	8	1	-1	91*	42
Cc1ccccc1NC(=O)CSc1nc(N2CCCCC2)nc(N2CCCCC2)n1	.	.	.	1	.
SMILES	ERAP1 inh	ERp5 inh	S100A4 inh HTS	PDI turbidity	FGF22 binding
COC1OC2COC(c3ccccc3)OC2C(OC(=O)c2ccccc2)C1OC(=O)c1ccccc1 (configuration not stated)	-2	4	2	6	0
O=C(O)C1C(c2ccccc2)=C1c1ccc(Br)cc1 (configuration not stated)	5	1	-2	-2	43*
C/C=C/C(=O)OCC(=O)Nc1ccc(OC)c(OC)c1	2	1	0	1	43*
CCOCCCn1c(=NC(=O)c2ccco2)c(C(=O)OCC)cc2c(=O)n3cccc(C)c3nc21	60*	5	-3	2	0
Clc1cccc(Cc2c(-c3cccc(Br)c3)nc3c4ccccc4ccn23)c1	-2	-4	-3	.	43*
CC(C)NC(=O)N[C@@H]1CC[C@@H](CC(=O)NCCN2CCCC2)O[C@H]1CO	-1	-1	10	.	0
C/C(CC(=O)Nc1ccc2c(c1)OCCO2)=N\NC(=O)COc1ccc(C)cc1	-2	-4	-19	-5	41
Cc1[nH][nH]c(=O)c1C=NCc1cccnc1	0	4	1	-9	44*
O=S(=O)(c1ccc(F)cc1)N1C[C@H]2[C@@H](c3ccccc31)[C@H](CO)N2Cc1ccccc1Cl	3	0	100*	.	-1
CC1CCCC(C)N1C(=O)CSc1nnc(COc2cccc3cccnc23)o1 (configuration not stated)	-4	0	2	-2	43*
CSc1nc2c(c(=O)[nH]1)C(c1ccc(F)cc1)CC(=O)N2 (configuration not stated)	-6	3	5	-1	43*
Cc1noc(C)c1NC(=O)Nc1ccc2c(c1)CC(=O)N([C@@H](C)CO)C[C@H](C)[C@@H](CN(C)C(=O)Nc1cccc3ccccc13)O2	1	-15	9	.	0
CN(C)c1cc[n+](CC(=O)Nc2ccc(Cl)c([N+](=O)[O-])c2)cc1	3	2	-3	13	0
C[C@]12CC[C@H]3C(=CCc4cc(O)ccc43)[C@@H]1CCC2=O	-1	1	-3	33*	-1
CCOC(=O)c1c(NC(=O)CC)sc2c1CCN(Cc1ccccc1)C2	7	0	-6	.	0
CCOC(=O)C1(Cc2ccccc2)CCN(Cc2cccc3nccnc23)CC1	-2	-2	-4	-10	44*
CCOc1ncccc1C(=O)Nc1nnc(C)s1	-4	5	-2	-9	0
CCCCCCc1c(O)nc(SCCN2CCOCC2)[nH]c1=O	5	0	0	0	44*
O=C(CNC(=O)c1cccc(Br)c1)N/N=C/c1ccc[nH]1	-2	1	-1	-7	43*
O=C(O)Cn1cc(/C=C2/NC(=O)N(c3ccc(Cl)cc3)C2=O)c2ccccc21	13	1	-2	.	2.4*
CCN1/C(=C\C(=S)Nc2ccccc2)Sc2ccccc21	1	-3	-15	-7	44*
C[C@@H]1CN([C@H](C)CO)S(=O)(=O)c2ccc(-c3cncnc3)cc2O[C@H]1CN(C)C(=O)CN(C)C	0	-2	-3	.	0
Cc1cc(C([O-])=C(C(=S)Nc2ccc(F)cc2)[n+]2ccccc2)c(C)n1-c1ccc(F)cc1	3	9	-9	1	0
